According to ChEMBL document CHEMBL1157935, “Potent and selective fluoroketone inhibitors of group VIA calcium-independent phospholipase A2” (J Med Chem, 2010):

Columns and labels:
[1] = biological target: T1, 85/88 kDa calcium-independent phospholipase A2 (Homo sapiens) (UniProt O60733); experiment: Inhibition of human recombinant group 6A iPLA2 expressed in Sf9 insect cells after 30 mins by Dole assay
T1 sequence (whole entry): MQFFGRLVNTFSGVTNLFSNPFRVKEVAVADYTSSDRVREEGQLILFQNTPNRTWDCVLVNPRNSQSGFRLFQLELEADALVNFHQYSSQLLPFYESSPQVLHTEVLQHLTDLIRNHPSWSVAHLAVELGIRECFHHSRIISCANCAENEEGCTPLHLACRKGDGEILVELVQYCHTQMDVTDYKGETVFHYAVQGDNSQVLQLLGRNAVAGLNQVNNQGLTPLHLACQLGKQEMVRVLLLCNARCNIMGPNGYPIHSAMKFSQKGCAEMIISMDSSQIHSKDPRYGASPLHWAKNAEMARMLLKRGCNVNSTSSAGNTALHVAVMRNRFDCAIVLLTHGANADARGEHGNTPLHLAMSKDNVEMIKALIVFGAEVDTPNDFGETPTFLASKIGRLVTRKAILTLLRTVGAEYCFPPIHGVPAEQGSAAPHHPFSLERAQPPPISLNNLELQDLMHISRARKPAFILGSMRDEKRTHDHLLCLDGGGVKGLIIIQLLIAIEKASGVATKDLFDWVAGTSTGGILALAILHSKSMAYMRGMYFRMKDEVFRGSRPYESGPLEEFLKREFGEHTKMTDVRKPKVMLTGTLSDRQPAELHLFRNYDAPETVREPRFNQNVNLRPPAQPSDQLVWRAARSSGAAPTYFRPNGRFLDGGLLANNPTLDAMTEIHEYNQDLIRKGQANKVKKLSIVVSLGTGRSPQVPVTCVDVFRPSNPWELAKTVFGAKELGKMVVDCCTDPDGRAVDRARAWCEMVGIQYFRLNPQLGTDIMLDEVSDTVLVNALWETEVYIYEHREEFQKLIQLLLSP
Procedure, shortened: (§1)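 Screen at 0.091 mole fraction (mean, SE, n = 3). XI(50), the inhibitor mole fraction giving 50% inhibition, fitted sigmoidally from typically 7 levels between 0.00091 and 0.091.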

[2] = biological target: T1, 85/88 kDa calcium-independent phospholipase A2 (Homo sapiens); experiment: Inhibition of human recombinant group 6A iPLA2 expressed in Sf9 insect cells at 0.091 mol fraction after 30 mins by Dole assay; procedure, shortened: as §1
[3] = biological target: T2, Cytosolic phospholipase A2 (Homo sapiens) (UniProt P47712); experiment: Inhibition of human group […] cPLA2 at 0.091 mol fraction after 30 mins by Dole assay
T2 sequence (whole entry): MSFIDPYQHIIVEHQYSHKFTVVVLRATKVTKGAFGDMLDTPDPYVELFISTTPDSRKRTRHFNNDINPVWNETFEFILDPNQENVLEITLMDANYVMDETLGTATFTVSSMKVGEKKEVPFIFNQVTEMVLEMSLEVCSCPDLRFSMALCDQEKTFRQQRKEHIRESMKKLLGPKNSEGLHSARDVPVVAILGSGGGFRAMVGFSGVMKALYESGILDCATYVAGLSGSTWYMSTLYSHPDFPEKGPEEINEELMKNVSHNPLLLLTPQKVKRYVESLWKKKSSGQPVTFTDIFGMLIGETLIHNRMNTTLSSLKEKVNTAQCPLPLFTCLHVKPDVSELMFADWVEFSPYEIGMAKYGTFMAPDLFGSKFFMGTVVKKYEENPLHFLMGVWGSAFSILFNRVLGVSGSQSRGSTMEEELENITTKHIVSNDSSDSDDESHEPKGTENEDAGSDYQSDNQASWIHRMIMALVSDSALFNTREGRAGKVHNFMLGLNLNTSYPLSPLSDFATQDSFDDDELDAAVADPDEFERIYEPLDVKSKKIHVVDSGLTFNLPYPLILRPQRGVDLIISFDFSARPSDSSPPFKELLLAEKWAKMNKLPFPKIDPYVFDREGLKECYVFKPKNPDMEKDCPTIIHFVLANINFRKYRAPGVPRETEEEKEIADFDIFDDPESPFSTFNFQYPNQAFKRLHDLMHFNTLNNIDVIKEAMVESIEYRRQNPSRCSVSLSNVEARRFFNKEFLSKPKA
Procedure, shortened: (§2)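 Screened at 0.091 mole fraction (mean, SE, n = 3). XI(50) from % inhibition vs inhibitor mole fraction, typically 7 levels 0.00091–0.091, fitted by symmetrical sigmoidal non-linear regression.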

[4] = biological target: T3, Phospholipase A2 group V (Homo sapiens) (UniProt P39877); experiment: Inhibition of human group 5 sPLA2 at 0.091 mol fraction after 30 mins
T3 sequence (whole entry): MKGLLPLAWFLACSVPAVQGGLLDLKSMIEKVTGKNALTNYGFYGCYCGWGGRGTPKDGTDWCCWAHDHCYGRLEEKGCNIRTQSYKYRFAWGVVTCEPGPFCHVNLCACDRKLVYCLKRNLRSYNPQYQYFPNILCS
Procedure, shortened: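 Inhibitor screened at 0.091 mole fraction of the micelle interface. Average percent inhibition reported (standard error, n = 3); 25% or less inhibition taken as none.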

Homo sapiens [5] = organism: Homo sapiens; experiment: Selectivity ratio for inhibition of human recombinant group 6A iPLA2 over inhibition of human group […] cPLA2
Procedure, shortened: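 Ratio derived from XI(50) values for the two enzymes, using the modified Dole assay with 14C-labelled PAPC in Triton X-100 mixed micelles. GVIA iPLA2: 400 μM Triton X-100, 98.3 μM PAPC, 1.7 μM 14C-PAPC, 100 mM HEPES pH 7.5, 2 mM ATP, 4 mM DTT. GIVA cPLA2: 400 μM Triton X-100, 97 μM PAPC, 1.8 μM 14C-PAPC, 3 μM PIP2, 100 mM HEPES pH 7.5, 90 μM CaCl2, 2 mM DTT, 0.1 mg/ml BSA. XI(50) comes from a sigmoidal fit of % inhibition versus log mole fraction (typically 7 points, 0.00091–0.091).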

Homo sapiens [6] = organism: Homo sapiens; experiment: Selectivity ratio for inhibition of human recombinant group 6A iPLA2 over inhibition of human group 5 sPLA2
[7] = biological target: T2, Cytosolic phospholipase A2 (Homo sapiens); experiment: Inhibition of human group […] cPLA2 after 30 mins by Dole assay; procedure, shortened: as §2

| XI50 (mole fraction) [1] | inhibition [2] | inhibition [3] | inhibition [4] | XI50 (mole fraction) [7] | SMILES | Ratio (Homo sapiens [5]) | Ratio (Homo sapiens [6]) |
| --- | --- | --- | --- | --- | --- | --- | --- |
| 0.0136 | 95.8% | 43.7% | 76.9% |  | CCCCCCOc1ccc(CCCCC(=O)C(F)(F)C(F)(F)C(F)(F)F)cc1 |  |  |
| 0.0024 | 99.4% | 88.8% | 63% |  | CCCCCCCCc1ccc(OCCCC(=O)C(F)(F)C(F)(F)F)cc1 |  |  |
| 0.0258 | 97% | 82% | 65.8% |  | OC(CCCCc1ccccc1)C(F)(F)C(F)(F)C(F)(F)F (stereo unspecified) |  |  |
| 0.0005 | 100% | 79.9% | 36.1% |  | O=C(C(F)CCCc1ccccc1)C(F)(F)C(F)(F)C(F)(F)F (stereo unspecified) | 76 | > 180 |
| 0.0066 | 96.4% |  | 76.9% |  | O=C(/C=C/c1ccccc1)C(F)(F)C(F)(F)F |  |  |
| 0.0036 | 99.1% |  |  |  | O=C(CCCOc1ccccc1)C(F)(F)C(F)(F)F |  |  |
| 0.0084 | 98.3% | 76.1% | 71.7% |  | CCCCCCOc1ccc(CCCCC(=O)C(F)(F)C(F)(F)F)cc1 |  |  |
| 0.0313 | 96% | 59% |  |  | O=C(/C=C/C=C/c1ccccc1)C(F)(F)C(F)(F)F |  |  |
| 0.001 | 99.7% | 55.8% | 46.3% |  | O=C(CCCCc1ccc2ccccc2c1)C(F)(F)C(F)(F)C(F)(F)F |  |  |
| 0.0006 | 99.8% | 77.1% | 58.4% |  | O=C(CCCCc1ccc2ccccc2c1)C(F)(F)C(F)(F)F |  |  |
| 0.0574 | 80.6% | 57% | 33.9% |  | CCCCCCCC/C=C\CCCCCCCC(=O)C(F)(F)C(F)(F)C(F)(F)F |  |  |
| 0.0029 | 99.4% | 91.5% | 61.4% | 0.022 | CCCCCCCCc1ccc(OCCCC(=O)C(F)(F)F)cc1 |  |  |
| 0.0005 | 100% | 68.4% | 39.1% |  | O=C(C(F)CCCc1ccccc1)C(F)(F)C(F)(F)F (stereo unspecified) |  |  |
| 0.0013 | 98.8% | 66% |  |  | O=C(C(F)CCCCc1ccccc1)C(F)(F)F (stereo unspecified) |  |  |
| 0.0022 | 99.4% | 32.6% | 61.8% |  | O=C(CCCCc1ccccc1)C(F)(F)C(F)(F)C(F)(F)F |  |  |
| 0.0025 | 97.6% | 52.1% |  |  | O=C(C(F)CCCc1ccccc1)C(F)(F)F (stereo unspecified) |  |  |
| 0.0014 |  |  |  |  | O=C(CCCCc1ccccc1)C(F)(F)C(F)(F)F |  |  |
| 0.039 | 94.3% | 44.8% | 67.3% |  | OC(CCCCc1ccccc1)C(F)(F)C(F)(F)F (stereo unspecified) |  |  |
| 0.003 | 98.4% |  |  |  | O=C(CCCCCc1ccccc1)C(F)(F)C(F)(F)C(F)(F)F |  |  |
| 0.0192 | 95.5% | 41.4% | 67% |  | CCCCCCCC/C=C\CCCCCCCC(=O)C(F)(F)C(F)(F)F |  |  |

| SMILES | XI50 (mole fraction) [1] | inhibition [2] | inhibition [3] | inhibition [4] | XI50 (mole fraction) [7] | Ratio (Homo sapiens [5]) | Ratio (Homo sapiens [6]) |
| --- | --- | --- | --- | --- | --- | --- | --- |
| O=Cc1ccc(CCCCC(=O)C(F)(F)C(F)(F)F)o1 | 0.0262 | 84.4% |  | 41.9% |  |  |  |
| O=C(CCCCc1ccc2ccccc2c1)C(F)(F)F | 0.0002 | 99.9% | 80.8% | 36.8% |  | 195 | > 455 |
